# Screening results from PubChem.
# thrombin 1536 = thrombin (human) inhibition | P00734 | alpha-thrombin, Boc-VPR-AMC fluorogenic substrate cleavage | inhibition, % at 5 µM | 220,000 tested, 0.26% active | AID 1046;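 active = inhibition at or above 40%; inactive = inhibition below 40%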;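 also: 0% = enzyme with no compound and 100% = wells without enzyme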
#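 Material: human alpha-thrombin enzyme / Medium: pH 7.5 Tris (50 mM) with NaCl 150 mM, Tween 20 0.05% / Compound: single-point dosing at 5 µM, 0.2% DMSO / Incubation: enzyme reaction carried out at room temperature / Detection: AMC fluorescence, 355/460 nm / Read-out basis: percent inhibition scaled between no-compound controls and no-enzyme blanks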
# FXIIa inh = inhibitors of human coagulation factor XIIa; P00748; purified FXIIa, Boc-QGR-AMC fluorogenic substrate, 2 h; AID 800; 220,000 tested, 0.3% active; inhibition, % at 5 µM; in the data active = inhibition above about 40%;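 also: 0% = enzyme with no compound and 100% = blank without enzyme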
# KLK5 inh = blocks human kallikrein 5 protease activity; Q9Y337; recombinant hK5, fluorogenic AMC substrate cleavage; inhibition, % at 5 µM; 210,000 tested, 0.59% active;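 active = inhibition of 40% or more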;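 also: 0% = enzyme controls without compound and 100% = no-enzyme blanks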
# FXIa inh = blocks human coagulation factor XIa protease activity; P03951; purified FXIa, Boc-Glu-Ala-Arg-AMC fluorogenic substrate; inhibition, % at 5 µM; 220,000 tested, 0.14% active; AID 798;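 active = inhibition of at least 40%; inactive = inhibition below 40%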;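 also: fluorescence of freed AMC excited at 355 nm; 0% = enzyme without compound and 100% = no enzyme blank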
# PGE2 EP2 inh = EP2 receptor (human) inhibition. inhibition, % at 25 µM. 260,000 tested, 0.52% active. P43116. C6 glioma cells expressing human EP2, cAMP TR-FRET; cells stimulated with saturating PGE2;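 active = percent inhibition above 40 after rounding to a whole number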;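 also: rat C6 glioma host cells with rolipram phosphodiesterase inhibitor present; the protocol text gives 20 µM as final concentration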
# EP2 modulator = modulates human prostaglandin E2 receptor EP2 signaling; 260,000 tested, 0.83% active; EP2-expressing cells, cAMP HTRF FRET, PGE2 co-stimulation; induction, % at 25 µM;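 active = compounds whose cAMP rise, as percent of the full-agonist control response, exceeds 60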;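 also: rat C6 glioma line stably carrying human EP2 under a CMV promoter; the protocol text gives 20 µM as final concentration; 100% = response of wells given 1 µM PGE2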
# * hit, by the source's call; nt = no result shown; ! = a repeat was not active. Rows were chosen to be rich in hits. Some 2.1% of all compounds tested hit in one or more screens of this group.
SMILES,thrombin 1536,FXIIa inh,KLK5 inh,FXIa inh,PGE2 EP2 inh,EP2 modulator
O=C(NC1CCCCC1)C(c1ccco1)N(Cc1ccc2c(c1)OCO2)C(=O)Cc1cccs1 (stereo not given),nt,nt,nt,nt,10,87*
Cc1cccc(NC(=O)N2CCCC(c3nc4ccc(C)cc4[nH]3)C2)c1 (stereo not given),nt,nt,nt,nt,5,6
CN(C)CCC(=O)[C@]1(O)CC[C@@H]2[C@H]3CC=C4C[C@@H](O)CC[C@]4(C)[C@@H]3CC[C@]21C,nt,nt,nt,nt,65*,-49
CCc1cc2ccc(C)c(C)c2nc1SCC(=O)NCc1ccc2c(c1)OCO2,nt,nt,nt,nt,2,42
Cc1cccc(Cn2c(NC3CCCC3)nc3c2c(=O)[nH]c(=O)n3C)c1,nt,nt,nt,nt,14,-13
O=C(c1cccs1)N1CCC(Cn2nc(-c3ccco3)ccc2=O)CC1,nt,nt,nt,nt,nt,-32
O=C(CCC1CCCN(c2ncccn2)C1)N1CCN(c2ccccn2)CC1 (stereo not given),0,13,2,5,11,4
CC1=C(C(=O)Nc2ccccc2)C(c2ccc(O)cc2)N2C(=O)CSC2=N1 (stereo not given),43*,16,37,7,6,10
O=C(Nc1ccc(F)cc1)C1CCN(C(=O)c2cccs2)CC1,nt,nt,nt,nt,12,-3
CCOc1cc(/C=N\NC(=O)c2ccc(NC(=O)C(C)(C)C)cc2)ccc1OC(=O)c1ccc(C)cc1,5,11,-9,-3,6,-6
COc1ccc(OC)c(N=c2ssnc2Cl)c1,1,-15,-7,-9,77*,-70
CC(C)(C)NS(=O)(=O)c1ccc(OCC(=O)NCc2ccccn2)cc1,nt,nt,nt,nt,6,-24
O=C1CC[C@@H](NCc2ccccc2O)[C@H](c2cc(F)cc(F)c2)N1,nt,nt,nt,nt,9,-8
Clc1cccc(-c2n[nH]c3c2CN(Cc2ccc4c(c2)OCO4)CC3)c1,nt,nt,nt,nt,nt,-40
COc1cccc2sc(NC(=O)c3ccc(S(=O)(=O)N4CCOCC4)cc3)nc12,19,41*,32,16,11,-30
COc1ccc(C(OC(=O)c2ccco2)C(=O)NC2CCCCC2)cc1OC (stereo not given),36,15,83*,8,8,2
c1ccc2sc(SCN(C3CCCCC3)C3CCCCC3)nc2c1,nt,nt,nt,nt,43*,21
CCOc1ccc(/C=C/c2c([N+](=O)[O-])c(=O)n(C)c(=O)n2C)cc1,-7,7,1,3,3,-47
O=C(N/N=C/c1ccccc1C(=O)O)c1ccccc1Br,25,25,60*,62*,2,-12
COc1ccccc1C1(O)CCN(CC(O)c2ccc(Cl)cc2)CC1 (stereo not given),nt,nt,nt,nt,11,-76
O=C(COC(=O)COc1ccccc1Cl)Nc1ccccc1OC(F)F,22,100*,26,-4,8,-5
COc1ccc(C(=O)Oc2c(C)occc2=O)cc1OC,-2,2,-2,5,9,32
O=Cc1ccc(OCc2cccc(C(F)(F)F)c2)cc1O,-1,8,1,-1,6,63*
Cc1cc(NC(=O)CSc2nc3cc4c(cc3cc2C)OCO4)no1,nt,nt,nt,nt,14,48
CN1CCN(CCCN2c3ccccc3Sc3ccc(C(F)(F)F)cc32)CC1,-1,11,-16,6,41*!,-21
SMILES,thrombin 1536,FXIIa inh,KLK5 inh,FXIa inh,PGE2 EP2 inh,EP2 modulator
C[C@H](CCC(=O)O)[C@H]1CC[C@H]2[C@@H]3[C@@H](O)C[C@H]4C[C@@H](O)CC[C@]4(C)[C@H]3C[C@@H](O)[C@]12C,nt,nt,nt,nt,45*,32
N#Cc1ccc(NC(=O)CSc2nc(N)c(C#N)cc2C#N)cc1,nt,nt,nt,nt,43*,-5
CCOC(=O)Cn1c(C(F)(F)F)nc2nc(Cl)c(Cl)nc21,nt,nt,nt,nt,40*,-33
Cc1csc(NC(=O)C(CC(C)C)NS(=O)(=O)c2ccc3c(c2)oc(=O)n3C)n1 (stereo not given),8,107*,55*,7,13,-17
COc1cc(/C=N/N2C(=O)C3C4C=CC(CC4)C3C2=O)ccc1O (stereo not given),-5,7,nt,-4,2,21
O=C(Nc1cnc2ccccc2c1)c1cccnc1,-1,16,-7,2,3,-22
COc1cc(C2C(C#N)=C(N)Oc3n[nH]c(-c4cccs4)c32)ccc1OC(C)=O (stereo not given),nt,nt,nt,nt,14,-69
O=C(COC(=O)C(Cc1ccccc1)NC(=O)c1ccco1)NC1CC1 (stereo not given),4,11,-11,1,6,39
